From ChEMBL document CHEMBL1139764, “Design, synthesis, and structure-activity relationship studies of new phenolic DNA gyrase inhibitors” (2007)
In brackets after ≈: the same amount, converted by molar mass.

Key:
[1] = system: Escherichia coli; test: Inhibition of Escherichia coli D110 DNA gyrase after 30 mins by supercoiling assay
[2] = system: Streptococcus pyogenes; test: Antibacterial activity against Streptococcus pyogenes beta-15 by agar dilution method; type: functional
In short: (§1)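 Twofold serial dilutions in Müller–Hinton agar with an inoculum of 10^4 CFU per spot. The read-out is the minimal inhibitory concentration (MIC).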

[3] = system: Staphylococcus aureus; test: Antibacterial activity against methicillin and quinolones-resistant Staphylococcus aureus Smith QR54 by twofold agar dilution method; type: functional
In short: (§2)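 MIC read as lowest inhibitory level in twofold serial dilutions in Müller–Hinton agar; each spot inoculated with 10^4 CFU.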

[4] = system: Staphylococcus aureus; test: Antibacterial activity against Staphylococcus aureus Smith by twofold agar dilution method; type: functional; in short: as §2
[5] = system: Staphylococcus aureus; test: Antibacterial activity against novobiocin R144I-resistant Staphylococcus aureus ATCC 25923 by agar dilution method; type: functional; in short: as §2
[6] = system: Staphylococcus epidermidis; test: Antibacterial activity against Staphylococcus epidermidis ATCC 14990 by twofold agar dilution method; type: functional; in short: as §1
[7] = system: Staphylococcus aureus; test: Antibacterial activity against Staphylococcus aureus ATCC 25923 by twofold agar dilution method; type: functional; in short: as §2
[8] = system: Enterococcus faecium; test: Antibacterial activity against ampicillin, trimethoprim and vancomycin-resistant Enterococcus faecium vanA E23-8 by twofold agar dilution method; type: functional; in short: as §2
[9] = system: Staphylococcus aureus; test: Antibacterial activity against erythromycin, methicillin and trimethoprim-resistant Staphylococcus aureus Smith 744 by twofold agar dilution method; type: functional; in short: as §2

| Compound | Activity [1] | MIC [2] | MIC [3] | MIC [4] | MIC [5] | MIC [6] | MIC [7] | MIC [8] | MIC [9] |
| --- | --- | --- | --- | --- | --- | --- | --- | --- | --- |
| COC(=O)c1c(C)c(OC)cc(O)c1CNc1cccc(Cl)c1 | 4 µg/mL |  |  |  |  |  |  |  |  |
| Oc1ccc(Br)cc1CNc1ccc(Cl)cc1 | 16 µg/mL |  |  |  |  |  |  |  |  |
| COc1cc(O)c2c(c1C)C(=O)N1c3ccc(Cl)cc3CC[C@H]21 | 0.25 µg/mL | > 32 µg/mL | 32 µg/mL (≈ 97 µM) | > 32 µg/mL | 16 µg/mL (≈ 48.5 µM) | 32 µg/mL (≈ 97 µM) | > 32 µg/mL | > 32 µg/mL |  |
| COc1ccc2c(c1)[C@@H](O)C[C@@H]1c3c(O)cc(OC)c(C)c3C(=O)N21 | 0.5 µg/mL | > 32 µg/mL | 16 µg/mL (≈ 46.9 µM) | 32 µg/mL (≈ 93.7 µM) | 16 µg/mL (≈ 46.9 µM) | 32 µg/mL (≈ 93.7 µM) | > 32 µg/mL | > 32 µg/mL | > 32 µg/mL |
| COc1cc(O)c2c(c1C)C(=O)N1c3ccc(C)cc3COC21 (stereo unspecified) | 0.25 µg/mL | > 32 µg/mL | 16 µg/mL (≈ 51.4 µM) | 16 µg/mL (≈ 51.4 µM) | 16 µg/mL (≈ 51.4 µM) | 2 µg/mL (≈ 6.42 µM) | 32 µg/mL (≈ 103 µM) | > 32 µg/mL | 32 µg/mL (≈ 103 µM) |
| COc1cc(O)c2c(c1C)C(=O)N(c1cnc3ccccc3c1)C2 | 0.5 µg/mL |  |  |  |  |  |  |  |  |
| COc1cc(O)c2c(c1C)C(=O)N(c1ccc3[nH]ncc3c1)C2 | 1 µg/mL |  |  |  |  |  |  |  |  |
| COc1cc(O)c2c(c1C)C(=O)N1c3cccnc3COC21 (stereo unspecified) | 0.13 µg/mL | 32 µg/mL (≈ 107 µM) | 1 µg/mL (≈ 3.35 µM) | 1 µg/mL (≈ 3.35 µM) | 0.5 µg/mL (≈ 1.68 µM) | 0.5 µg/mL (≈ 1.68 µM) | 1 µg/mL (≈ 3.35 µM) | > 32 µg/mL | 2 µg/mL (≈ 6.7 µM) |
| COC(=O)c1c(C)c(OC)cc(O)c1CNc1ccc(Cl)c(Cl)c1 | 2 µg/mL |  |  |  |  |  |  |  |  |
| COC(=O)c1c(C)c(OC)cc(O)c1CNc1ccc(Cl)cc1 | 16 µg/mL |  |  |  |  |  |  |  |  |
| COc1cc(O)c2c(c1C)C(=O)N(c1ccc(Cl)c(Cl)c1)C2 | 4 µg/mL |  |  |  |  |  |  |  |  |
| COC(=O)c1c(C)c(OC)cc(O)c1CNc1cc(Cl)cc(Cl)c1 | 4 µg/mL |  |  |  |  |  |  |  |  |
| COc1cc(O)c2c(c1C)C(=O)N1c3c(C)cccc3COC21 (stereo unspecified) | 0.5 µg/mL | > 32 µg/mL | 16 µg/mL (≈ 51.4 µM) | 32 µg/mL (≈ 103 µM) | 16 µg/mL (≈ 51.4 µM) | 2 µg/mL (≈ 6.42 µM) | 32 µg/mL (≈ 103 µM) | > 32 µg/mL | > 32 µg/mL |
| COc1cc(O)c2c(c1C)C(=O)N1c3ccccc3COC21 (stereo unspecified) | 0.5 µg/mL | > 32 µg/mL |  | > 32 µg/mL |  | > 32 µg/mL | > 32 µg/mL | > 32 µg/mL |  |
| COc1ccc2c(c1)CC[C@@H]1c3c(O)cc(OC)c(C)c3C(=O)N21 | 0.5 µg/mL | > 32 µg/mL | 16 µg/mL (≈ 49.2 µM) | 16 µg/mL (≈ 49.2 µM) | 8 µg/mL (≈ 24.6 µM) | < 2 µg/mL | 32 µg/mL (≈ 98.4 µM) | > 32 µg/mL | > 32 µg/mL |
| Oc1c(Cl)cc(Cl)cc1CNc1ccc(Cl)cc1 | 16 µg/mL |  |  |  |  |  |  |  |  |
| COc1cc(O)c2c(c1C)C(=O)N1c3ccc(Cl)cc3[C@@H](O)C[C@H]21 | 1 µg/mL | 32 µg/mL (≈ 92.5 µM) | 8 µg/mL (≈ 23.1 µM) | 4 µg/mL (≈ 11.6 µM) | 4 µg/mL (≈ 11.6 µM) | 8 µg/mL (≈ 23.1 µM) | 8 µg/mL (≈ 23.1 µM) | > 32 µg/mL | 16 µg/mL (≈ 46.3 µM) |

More lines, main results first:

| Activity [1] | Compound | MIC [2] | MIC [3] | MIC [4] | MIC [5] | MIC [6] | MIC [7] | MIC [8] | MIC [9] |
| --- | --- | --- | --- | --- | --- | --- | --- | --- | --- |
| 4 µg/mL | COc1ccc(N2C(=O)c3c(C)c(OC)cc(O)c3C2CCO)cc1 (stereo unspecified) |  |  |  |  |  |  |  |  |
| 0.5 µg/mL | COC(=O)CCSC1c2c(O)cc(OC)c(C)c2C(=O)N1c1ccc(OC)cc1 (stereo unspecified) |  |  |  |  |  |  |  |  |
| 31 µg/mL | COc1ccc(N2C(=O)c3c(C)c(OC)cc(O)c3C2CC=O)cc1 (stereo unspecified) |  |  |  |  |  |  |  |  |
| 2 µg/mL | C=CCC1c2c(O)cc(OC)c(C)c2C(=O)N1c1ccc(OC)cc1 (stereo unspecified) |  |  |  |  |  |  |  |  |
| 1 µg/mL | COc1cc(O)c2c(c1C)C(=O)N(c1ccc3ncccc3c1)C2 |  |  |  |  |  |  |  |  |
| 16 µg/mL | COc1ccc(N2C(=O)c3c(C)c(OC)cc(O)c3C2OC)cc1 (stereo unspecified) |  |  |  |  |  |  |  |  |
| > 63 µg/mL | COc1ccc(N2C(=O)c3c(C)c(OC)cc(O)c3C2c2ccc(C)o2)cc1 (stereo unspecified) |  |  |  |  |  |  |  |  |
| 4 µg/mL | COc1ccc(N2C(=O)c3c(C)c(OC)cc(O)c3C2Sc2ncccn2)cc1 (stereo unspecified) |  |  |  |  |  |  |  |  |
| 16 µg/mL | CCCCSC1c2c(O)cc(OC)c(C)c2C(=O)N1c1ccc(OC)cc1 (stereo unspecified) |  |  |  |  |  |  |  |  |
